Data taken from ChEMBL document CHEMBL4406880, “Design, synthesis, and bioactivity of dihydropyrimidine derivatives as kinesin spindle protein inhibitors” (Bioorg Med Chem, 2019).

Columns and labels:
Type in all cases: functional
UACC-257 = experiment: Growth inhibition of human UACC257 cells assessed as growth percentage at 10 uM incubated for 48 hrs by sulforhodamine B assay relative to control; settings: UACC-257, 48 h, read-out: Activity
How it was run: (§1)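 NCI-60 single-dose screen. Cells were grown in RPMI 1640 with 5% FBS and 2 mM L-glutamine and plated at 5,000–40,000 cells/well. After an overnight preincubation at 37 °C in 5% CO2, compound was added at a final 10 µM from a DMSO stock, with DMSO/PBS controls. After 48 h, cells were TCA-fixed and stained with 0.4% SRB, and absorbance was read at 515 nm. Growth is given as a percentage of untreated control.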

IGROV-1 = experiment: Growth inhibition of human IGROV1 cells assessed as growth percentage at 10 uM incubated for 48 hrs by sulforhodamine B assay relative to control; settings: IGROV-1, 48 h, read-out: Activity
How it was run: (§2)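 NCI-60 one-dose screen. Cells in RPMI 1640 with 5% FBS and 2 mM L-glutamine, seeded at 5,000–40,000 cells/well according to doubling time, and preincubated overnight at 37 °C, 5% CO2. A time-zero plate was TCA-fixed at drug addition. Compound from DMSO stock, final 10 µM, 48 h; DMSO vehicle controls. Fixation with TCA, 10% final (16% for suspension cells). SRB stain, Tris solubilization, A515. Result given as % growth versus untreated cells.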

MDA-MB-231 = experiment: Growth inhibition of human MDA-MB-231 cells assessed as growth percentage at 10 uM incubated for 48 hrs by sulforhodamine B assay relative to control; settings: MDA-MB-231, 48 h, read-out: Activity; how it was run: as §2
MDA-MB-435 = experiment: Growth inhibition of human MDA-MB-435 cells assessed as growth percentage at 10 uM incubated for 48 hrs by sulforhodamine B assay relative to control; settings: MDA-MB-435, 48 h, read-out: Activity; how it was run: as §2
A549 = experiment: Growth inhibition of human A549/ATCC cells assessed as growth percentage at 10 uM incubated for 48 hrs by sulforhodamine B assay relative to control; settings: A549, 48 h, read-out: Activity
How it was run: (§3)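 NCI-60 one-dose screen: cells in RPMI 1640 with 5% FBS and 2 mM L-glutamine, plated at 5,000–40,000 cells/well and preincubated 24 h at 37 °C, 5% CO2. Compound is added from a DMSO stock to a final 10 µM and incubated 48 h. Cells are TCA-fixed and stained with sulforhodamine B, read at 515 nm. Output is % growth versus untreated control, with a time-zero plate.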

SK-MEL-28 = experiment: Growth inhibition of human SK-MEL-28 cells assessed as growth percentage at 10 uM incubated for 48 hrs by sulforhodamine B assay relative to control; settings: SK-MEL-28, 48 h, read-out: Activity; how it was run: as §1
SK-OV-3 = experiment: Growth inhibition of human SKOV3 cells assessed as growth percentage at 10 uM incubated for 48 hrs by sulforhodamine B assay relative to control; settings: SK-OV-3, 48 h, read-out: Activity; how it was run: as §1
OVCAR-5 = experiment: Growth inhibition of human OVCAR5 cells assessed as growth percentage at 10 uM incubated for 48 hrs by sulforhodamine B assay relative to control; settings: OVCAR-5, 48 h, read-out: Activity; how it was run: as §1
LOX IMVI = experiment: Growth inhibition of human LOXIMVI cells assessed as growth percentage at 10 uM incubated for 48 hrs by sulforhodamine B assay relative to control; settings: read-out: Activity; how it was run: as §2
MCF7 = experiment: Growth inhibition of human MCF7 cells assessed as growth percentage at 10 uM incubated for 48 hrs by sulforhodamine B assay relative to control; settings: MCF7, 48 h, read-out: Activity; how it was run: as §2
Hs-578T = experiment: Growth inhibition of human Hs 578T cells assessed as growth percentage at 10 uM incubated for 48 hrs by sulforhodamine B assay relative to control; settings: read-out: Activity; how it was run: as §2
KM12 = experiment: Growth inhibition of human KM12 cells assessed as growth percentage at 10 uM incubated for 48 hrs by sulforhodamine B assay relative to control; settings: KM12, 48 h, read-out: Activity; how it was run: as §2
HOP-92 = experiment: Growth inhibition of human HOP92 cells assessed as growth percentage at 10 uM incubated for 48 hrs by sulforhodamine B assay relative to control; settings: HOP-92, 48 h, read-out: Activity; how it was run: as §2
CAKI-1 = experiment: Growth inhibition of human Caki1 cells assessed as growth percentage at 10 uM incubated for 48 hrs by sulforhodamine B assay relative to control; settings: CAKI-1, 48 h, read-out: Activity; how it was run: as §3
M14 = experiment: Growth inhibition of human M14 cells assessed as growth percentage at 10 uM incubated for 48 hrs by sulforhodamine B assay relative to control; settings: M14, 48 h, read-out: Activity; how it was run: as §2
NCI/ADR-RES = experiment: Growth inhibition of human NCI/ADR-RES cells assessed as growth percentage at 10 uM incubated for 48 hrs by sulforhodamine B assay relative to control; settings: read-out: Activity; how it was run: as §2
U-251 = experiment: Growth inhibition of human U251 cells assessed as growth percentage at 10 uM incubated for 48 hrs by sulforhodamine B assay relative to control; settings: U-251, 48 h, read-out: Activity; how it was run: as §1
EKVX = experiment: Growth inhibition of human EKVX cells assessed as growth percentage at 10 uM incubated for 48 hrs by sulforhodamine B assay relative to control; settings: read-out: Activity; how it was run: as §3
PC-3 = experiment: Growth inhibition of human PC3 cells assessed as growth percentage at 10 uM incubated for 48 hrs by sulforhodamine B assay relative to control; settings: PC-3, 48 h, read-out: Activity; how it was run: as §1
DU-145 = experiment: Growth inhibition of human DU145 cells assessed as growth percentage at 10 uM incubated for 48 hrs by sulforhodamine B assay relative to control; settings: DU-145, 48 h, read-out: Activity; how it was run: as §3
SNB-75 = experiment: Growth inhibition of human SNB75 cells assessed as growth percentage at 10 uM incubated for 48 hrs by sulforhodamine B assay relative to control; settings: SNB-75, 48 h, read-out: Activity; how it was run: as §1
MOLT-4 = experiment: Growth inhibition of human MOLT4 cells assessed as growth percentage at 10 uM incubated for 48 hrs by sulforhodamine B assay relative to control; settings: MOLT-4, 48 h, read-out: Activity; how it was run: as §2
RPMI-8226 = experiment: Growth inhibition of human RPMI8226 cells assessed as growth percentage at 10 uM incubated for 48 hrs by sulforhodamine B assay relative to control; settings: RPMI-8226, 48 h, read-out: Activity; how it was run: as §1
SNB-19 = experiment: Growth inhibition of human SNB19 cells assessed as growth percentage at 10 uM incubated for 48 hrs by sulforhodamine B assay relative to control; settings: SNB-19, 48 h, read-out: Activity; how it was run: as §1
COLO 205 = experiment: Growth inhibition of human COLO205 cells assessed as growth percentage at 10 uM incubated for 48 hrs by sulforhodamine B assay relative to control; settings: COLO 205, 48 h, read-out: Activity; how it was run: as §3
T47D = experiment: Growth inhibition of human T47D cells assessed as growth percentage at 10 uM incubated for 48 hrs by sulforhodamine B assay relative to control; settings: read-out: Activity; how it was run: as §1
SR = experiment: Growth inhibition of human SR cells assessed as growth percentage at 10 uM incubated for 48 hrs by sulforhodamine B assay relative to control; settings: read-out: Activity; how it was run: as §1

Compound `CC1=C(C(=O)OC(C)C)C(c2ccc3c(c2)OCO3)NC(=O)N1` (racemic) has a growth at 10 µM (UACC-257) of 104%, a growth at 10 µM (IGROV-1) of 101% and a growth at 10 µM (MDA-MB-231) of 104%. For the same compound, the growth at 10 µM (MDA-MB-435) was 110%, the growth at 10 µM (A549) was 106% and the growth at 10 µM (SK-MEL-28) was 108%. The growth at 10 µM (SK-OV-3) was 105%, the growth at 10 µM (OVCAR-5) was 103% and the growth at 10 µM (LOX IMVI) was 96.3%. The growth at 10 µM (MCF7) was 96.5%, the growth at 10 µM (Hs-578T) was 102% and the growth at 10 µM (KM12) was 106%. For the same compound, the growth at 10 µM (HOP-92) was 111%, the growth at 10 µM (CAKI-1) was 93.9% and the growth at 10 µM (M14) was 104%. The growth at 10 µM (NCI/ADR-RES) was 105%, the growth at 10 µM (U-251) was 100% and the growth at 10 µM (EKVX) was 96.1%. For the same compound, the growth at 10 µM (PC-3) was 101%, the growth at 10 µM (DU-145) was 108% and the growth at 10 µM (SNB-75) was 105%. For the same compound, the growth at 10 µM (MOLT-4) was 108%, the growth at 10 µM (RPMI-8226) was 101% and the growth at 10 µM (SNB-19) was 93.6%. For the same compound, the growth at 10 µM (COLO 205) was 124%, the growth at 10 µM (T47D) was 101% and the growth at 10 µM (SR) was 108%.

In the case of `CC1=C(C(=O)OC(C)C)C(c2ccc3c(c2)OCO3)NC(=S)N1` (racemic), the growth at 10 µM (UACC-257) is reported as 100%, the growth at 10 µM (IGROV-1) is reported as 99.9% and the growth at 10 µM (MDA-MB-231) is reported as 101%. The growth at 10 µM (MDA-MB-435) was 106%, the growth at 10 µM (A549) was 104% and the growth at 10 µM (SK-MEL-28) was 106%. The growth at 10 µM (SK-OV-3) was 105%, the growth at 10 µM (OVCAR-5) was 105% and the growth at 10 µM (LOX IMVI) was 97.3%. It also gave a growth at 10 µM (MCF7) of 98.7%, a growth at 10 µM (Hs-578T) of 97.3% and a growth at 10 µM (KM12) of 108%. The growth at 10 µM (HOP-92) was 96.6%, the growth at 10 µM (CAKI-1) was 93.8% and the growth at 10 µM (M14) was 99%. It also gave a growth at 10 µM (NCI/ADR-RES) of 101%, a growth at 10 µM (U-251) of 102% and a growth at 10 µM (EKVX) of 94.4%. For the same compound, the growth at 10 µM (PC-3) was 86%, the growth at 10 µM (DU-145) was 109% and the growth at 10 µM (SNB-75) was 95.2%. For the same compound, the growth at 10 µM (MOLT-4) was 110%, the growth at 10 µM (RPMI-8226) was 87.7% and the growth at 10 µM (SNB-19) was 95.5%. For the same compound, the growth at 10 µM (COLO 205) was 123%, the growth at 10 µM (T47D) was 91.4% and the growth at 10 µM (SR) was 103%.

`CC1=C(C(=O)OCC(C)C)C(c2ccc3c(c2)OCO3)NC(=O)N1` (racemic) showed a growth at 10 µM (UACC-257) of 103%, a growth at 10 µM (IGROV-1) of 94.8% and a growth at 10 µM (MDA-MB-231) of 106%. The growth at 10 µM (MDA-MB-435) was 109%, the growth at 10 µM (A549) was 109% and the growth at 10 µM (SK-MEL-28) was 113%. The growth at 10 µM (SK-OV-3) was 108%, the growth at 10 µM (OVCAR-5) was 104% and the growth at 10 µM (LOX IMVI) was 96.5%. It also gave a growth at 10 µM (MCF7) of 101%, a growth at 10 µM (Hs-578T) of 118% and a growth at 10 µM (KM12) of 104%. The growth at 10 µM (HOP-92) was 102%, the growth at 10 µM (CAKI-1) was 96.3% and the growth at 10 µM (M14) was 105%. The growth at 10 µM (NCI/ADR-RES) was 106%, the growth at 10 µM (U-251) was 99.8% and the growth at 10 µM (EKVX) was 95.5%. It also gave a growth at 10 µM (PC-3) of 92.2%, a growth at 10 µM (DU-145) of 109% and a growth at 10 µM (SNB-75) of 100%. The growth at 10 µM (MOLT-4) was 109%, the growth at 10 µM (RPMI-8226) was 99.9% and the growth at 10 µM (SNB-19) was 107%. For the same compound, the growth at 10 µM (COLO 205) was 119%, the growth at 10 µM (T47D) was 97.5% and the growth at 10 µM (SR) was 108%.
